# Test results reported in ChEMBL document CHEMBL1123247, “Nucleoside conjugates. 7. Synthesis and antitumor activity of 1-beta-D-arabinofuranosylcytosine conjugates of ether lipids” (J Med Chem, 1986).
# How the values were obtained:
# [1] = system: L1210; assay: Antitumor activity was determined against the ic implanted L1210 lymphoid leukemia in mice by percent increase in life span at 80 mg/kg (1-5qd treatment schedule) dosage; assay type: functional, Mus musculus
# How it was run: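 DBA/2J mice, groups of 6 (26-32 g), got 1 × 10^5 L1210 cells ic on day 0. Dosing was ip starting 24 h later, as a sonicated solution or suspension in 0.9% NaCl with 0.5% Tween-80, over a wide dose range. Mice were followed daily until death. Median survival T/C was taken from survivors per NCI protocols, and ILS = (T/C − 1) × 100. Active range means doses giving ILS ≥25%; optimal dose means greatest ILS.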
# [2] = system: L1210; assay: Antitumor activity was determined against the ic implanted L1210 lymphoid leukemia in mice by change in […] at 80 mg/kg (1-5qd treatment schedule) dosage; assay type: functional, Mus musculus
# How it was run: (§1)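 DBA/2J mice, 6 per group (wt 26-32 g), inoculated ic with 1×10^5 L1210 cells on day 0. Dosing ip began 24 h after inoculation, with a sonicated solution or suspension in 0.9% NaCl containing 0.5% Tween-80, given over a range of doses. Animals were followed daily until death. Body weight change, median survival T/C, and %ILS = (T/C − 1) × 100 were computed from survivors per NCI protocols.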
# [3] = system: L1210; assay: Antitumor activity against ip implanted L1210 leukemia in mice expressed as active dose range (1-5qd treatment schedule) required to produce increase in life span by >25% was determined; Range is 10-80; assay type: functional, Mus musculus
# How it was run: (§2)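 DBA/2J mice, groups of 6 (23-28 g), were inoculated ip with 1 × 10^6 L1210 cells on day 0. Dosing was ip from 24 h, in 0.9% NaCl with 0.5% Tween-80 (sonicated solution or suspension). Mice were observed daily until death or day 45. Median survival T/C followed NCI protocols, and ILS = (T/C − 1) × 100. Active range means doses giving ILS ≥25%; optimal dose means greatest ILS.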
# [4] = system: L1210; assay: Antitumor activity was determined against the ic implanted L1210 lymphoid leukemia in mice by change in […] at 133 mg/kg (1,5,9qd treatment schedule) dosage; assay type: functional, Mus musculus; how it was run: as §1
# [5] = system: P388; assay: Antitumor activity was determined against the ip implanted P388 leukemia in mice by percent median survival rate (treated/control) at 133 mg/kg (treatment of 1,5,9qd schedule) dosage; Range is >45.0/11.0; details: route intraperitoneal
# [6] = system: P388; assay: Antitumor activity was determined against the ip implanted P388 leukemia in mice by percent increase in life span at 60 mg/kg (treatment of 1-5qd schedule) dosage; assay type: functional, Mus musculus; details: route intraperitoneal
# How it was run: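 DBA/2J mice, 23-33 g, in groups of 6, were inoculated ip with 1×10^6 P388 cells on day 0. Dosing was ip from 24 h on the stated schedules, in 0.9% NaCl with 0.5% Tween-80 (sonicated solution or suspension). Survival was followed daily until death or 45 days. Median T/C was calculated from survivors per NCI protocols, with ILS = (T/C − 1) × 100.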
# [7] = system: L1210; assay: Antitumor activity was determined against the ip implanted L1210 leukemia in mice by 45-day survivors in mice at 80 mg/kg (treatment of 1-5qd schedule) dosage; assay type: functional, Mus musculus; details: route intraperitoneal
# How it was run: (§3)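 DBA/2J mice in groups of 6 (wt 23-28 g) were inoculated ip with 1×10^6 L1210 cells on day 0. Dosing was ip from 24 h, in 0.9% NaCl with 0.5% Tween-80 (conjugates sonicated), across a range of doses. Mice were observed daily until death or 45 days. Median T/C was computed from survivors per NCI protocols, and ILS = (T/C − 1)×100.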
# [8] = system: L1210; assay: Antitumor activity was determined against the ic implanted L1210 lymphoid leukemia in mice by range in survival days at 167 mg/kg (treatment of 1, 5, 9qd schedule) dosage; Range is 14-22; assay type: functional, Mus musculus
# [9] = system: L1210; assay: Antitumor activity was determined against the ip implanted L1210 leukemia in mice by percent increase in life span at 80 mg/kg (treatment of 1-5qd schedule) dosage; assay type: functional, Mus musculus; details: route intraperitoneal; how it was run: as §3
# [10] = system: L1210; assay: Antitumor activity was determined against the ip implanted L1210 leukemia in mice by percent median survival rate (treated/control) at 400 mg/kg (treatment of 1qd schedule) dosage; 27.5/7.0; assay type: functional, Mus musculus; details: route intraperitoneal
# How it was run: (§4)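 DBA/2J mice, 23-28 g, in groups of 6, were inoculated ip with 1×10^6 L1210 cells on day 0. Dosing was ip starting 24 h later on the stated daily schedules. Conjugates were given as sonicated solutions and reference prodrugs as suspensions in 0.9% NaCl with 0.5% Tween-80. Mice were observed daily until death or 45 days. Median survival T/C was calculated from survivors per NCI protocols.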
# [11] = system: L1210; assay: Antitumor activity was determined against the ip implanted L1210 leukemia in mice by range in survival days at 80 mg/kg (treatment of 1-5qd schedule) dosage; Range is 21-30; assay type: functional, Mus musculus; details: route intraperitoneal; how it was run: as §4
# [12] = system: P388; assay: Antitumor activity was determined against the ip implanted P388 leukemia in mice by percent increase in life span at 300 mg/kg (treatment of 1qd schedule) dosage; details: route intraperitoneal
# [13] = system: P388; assay: Antitumor activity was determined against the ip implanted P388 leukemia in mice by percent increase in life span at 67 mg/kg (treatment of 1,5,9qd schedule) dosage; assay type: functional, Mus musculus; details: route intraperitoneal
# [14] = system: L1210; assay: Antitumor activity was determined against the ip implanted L1210 leukemia in mice by range in survival days at 400 mg/kg (treatment of 1qd schedule) dosage; Range is 15-29; assay type: functional, Mus musculus; details: route intraperitoneal; how it was run: as §4
# [15] = system: P388; assay: Antitumor activity was determined against the ip implanted P388 leukemia in mice by range in survival days at 60 mg/kg (1-5qd treatment schedule) dosage; 21-24; assay type: functional, Mus musculus; details: route intraperitoneal
# [16] = system: L1210; assay: Antitumor activity was determined against the ip implanted L1210 leukemia in mice by median survival time at 100 mg/kg (treatment of 1-5qd schedule) dosage; 23.0/7.0; details: route intraperitoneal
# [17] = system: Small cell lung cancer cell line; assay: Compound was tested for the inhibition of small cell lung cancer; assay type: functional, cell-based; details: Homo sapiens
# How it was run: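 Human leukemia and solid tumor cells in culture were exposed to compound for 48 h. Viability was scored by trypan blue dye exclusion. IC50 (50% inhibition) was estimated from response curves of three separate experiments.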
# [18] = system: L1210; assay: Antitumor activity against ip implanted L1210 leukemia in mice expressed as active dose range (1-5qd treatment schedule) required to produce increase in life span by >25% was determined; Range is 5-350; assay type: functional, Mus musculus; how it was run: as §2
# [19] = system: P388; assay: Antitumor activity against ip implanted P388 leukemia in mice expressed as active dose range (1-5qd treatment schedule) required to produce increase in life span by >25% was determined; Range is 20-200; assay type: functional, Mus musculus
# How it was run: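 P388 leukemia: 1 × 10^6 cells were given ip on day 0 to DBA/2J mice, groups of 6 (23-33 g). Treatment was ip from 24 h after inoculation, vehicle 0.9% NaCl with 0.5% Tween-80. Mice were observed daily until death or 45 days. Median survival T/C was calculated from survivors per NCI protocols, and ILS = (T/C − 1) × 100. Active range means doses giving ILS ≥25%; optimal dose means greatest ILS.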
smiles,measurement,setting,value
CCCCCCCCCCCCCCCC(=O)OC[C@H](COP(=O)(O)OP(=O)(O)OC[C@H]1O[C@@H](n2ccc(N)nc2=O)[C@@H](O)[C@@H]1O)OC(=O)CCCCCCCCCCCCCCC,ILS,[1],175
same,Weight change,[2],-5.24 g mouse-1
same,Active dose range,[3],10 mg/kg/day
same,Weight change,[4],-1.11 g mouse-1
CCCCCCCCCCCCCCCCOCC(COP(=O)(O)OP(=O)(O)OC[C@H]1O[C@@H](n2ccc(N)nc2=O)[C@@H](O)[C@@H]1O)OC(=O)CCCCCCCCCCCCCCC (mixture of isomers),T/C,[5],>45%
same,ILS,[6],>309
same,Survivors,[7],0
same,Range,[8],14
same,ILS,[9],264
same,T/C,[10],27.5%
same,Range,[11],21
same,ILS,[12],>309
CCCCCCCCCCCCCCCCCCOCC(COP(=O)(O)OP(=O)(O)OC[C@H]1O[C@@H](n2ccc(N)nc2=O)[C@@H](O)[C@@H]1O)OC(=O)CCCCCCCCCCCCCCC (mixture of isomers),ILS,[13],132
same,Range,[14],15
same,Range,[15],21
same,median survival time,[16],23 days
Nc1ccn([C@@H]2O[C@H](CO)[C@@H](O)[C@@H]2O)c(=O)n1 [CYTARABINE],IC50,[17],> 100 µM
same,Active dose range,[18],5 mg/kg/day
same,Active dose range,[19],20 mg/kg/day
